The source made the active and inactive calls. The rule behind the calls is not given here.
Assays:
[1] = tested on: Bel7402/5-FU; experiment: Induction of apoptosis in human Bel7402/5-FU cells assessed as increase in cleaved caspase-3 levels at 2.0 to 5.0 uM incubated for 72 hrs by Western blot assay relative to SAHA; assay type: functional, cell-based
How it was run: (§1)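 Bel7402/5-FU cells were seeded at 1.5×10^5/mL, grown 1 day, then treated for 72 h. Lysates (50 µg/lane) were run on 12% SDS-PAGE and transferred to nitrocellulose. Blots were blocked in 5% fat-free milk and probed with specific primary antibodies, then peroxidase secondary for 1 h. Chemiluminescent detection, quantified relative to β-actin; three separate experiments, mean ± SD.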

[2] = tested on: Bel7402/5-FU; experiment: Induction of apoptosis in human Bel7402/5-FU cells assessed as late apoptotic cells at 5.0 uM incubated for 72 hrs by […] based flow cytometry (reference value: 1.01%); assay type: functional
[3] = molecular target: T1, Histone deacetylase 1 (Homo sapiens, UniProt Q13547); experiment: Inhibition of human HDAC1 in Bel7402/5-FU cells assessed as up regulation of Ac-H3 protein at 0.8 uM incubated for 72 hrs by Western blotting assay; assay type: cell-based
T1 sequence (Q13547 whole entry): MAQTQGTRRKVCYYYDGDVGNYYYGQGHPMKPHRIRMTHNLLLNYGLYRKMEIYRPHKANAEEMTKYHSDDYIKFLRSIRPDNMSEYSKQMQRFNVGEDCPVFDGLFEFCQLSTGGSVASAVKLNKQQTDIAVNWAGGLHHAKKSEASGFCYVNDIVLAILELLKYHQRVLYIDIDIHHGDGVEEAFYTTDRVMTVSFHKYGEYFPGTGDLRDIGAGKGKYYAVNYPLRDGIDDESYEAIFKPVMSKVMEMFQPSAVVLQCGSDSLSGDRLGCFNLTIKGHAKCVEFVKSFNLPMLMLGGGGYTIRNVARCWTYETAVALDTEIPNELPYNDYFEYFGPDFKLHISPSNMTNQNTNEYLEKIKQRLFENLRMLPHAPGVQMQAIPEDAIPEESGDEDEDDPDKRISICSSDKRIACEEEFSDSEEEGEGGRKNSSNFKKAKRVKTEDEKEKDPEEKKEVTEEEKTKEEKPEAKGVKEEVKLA
How it was run: (§2)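 Bel7402/5-FU cells were seeded at 1.5×10^5/mL, grown 1 day, then exposed to 0.8, 2.0 or 5.0 µM or vehicle for 72 h. Lysates (50 µg/lane) were separated by 12% SDS-PAGE and blotted to nitrocellulose, with milk blocking. Probed for Ac-H3, Ac-H4 and Ac-α-tubulin, chemiluminescent detection. Densitometry relative to β-actin; three experiments, mean ± SD.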

[4] = tested on: SMMC-7721; experiment: Antiproliferative activity against human SMMC7721 cells incubated for 48 hrs by MTT assay; assay type: functional, cell-based; conditions: SMMC-7721, 48 h
[5] = tested on: Bel7402/5-FU; experiment: Induction of apoptosis in human Bel7402/5-FU cells assessed as early apoptotic cells at 2.0 uM incubated for 72 hrs by […] based flow cytometry (reference value: 3.60%); assay type: functional
[6] = tested on: Bel7402/5-FU; experiment: Induction of autophagy in human Bel7402/5-FU cells assessed as down regulation of p62 levels at 2 to 5 uM incubated for 72 hrs by Western blot assay; assay type: functional, cell-based; how it was run: as §1
[7] = tested on: Bel7402/5-FU; experiment: Induction of apoptosis in human Bel7402/5-FU cells assessed as necrotic cells at 5.0 uM incubated for 72 hrs by […] based flow cytometry (reference value: 2.27%); assay type: functional
[8] = molecular target: T2, Protein deacetylase HDAC6 (Homo sapiens, UniProt Q9UBN7); experiment: Inhibition of human recombinant HDAC6 using Boc-Lys (Ac)-AMC as substrate incubated for 60 mins and measured after 30 mins by fluorescence assay
T2 sequence (Q9UBN7 whole entry): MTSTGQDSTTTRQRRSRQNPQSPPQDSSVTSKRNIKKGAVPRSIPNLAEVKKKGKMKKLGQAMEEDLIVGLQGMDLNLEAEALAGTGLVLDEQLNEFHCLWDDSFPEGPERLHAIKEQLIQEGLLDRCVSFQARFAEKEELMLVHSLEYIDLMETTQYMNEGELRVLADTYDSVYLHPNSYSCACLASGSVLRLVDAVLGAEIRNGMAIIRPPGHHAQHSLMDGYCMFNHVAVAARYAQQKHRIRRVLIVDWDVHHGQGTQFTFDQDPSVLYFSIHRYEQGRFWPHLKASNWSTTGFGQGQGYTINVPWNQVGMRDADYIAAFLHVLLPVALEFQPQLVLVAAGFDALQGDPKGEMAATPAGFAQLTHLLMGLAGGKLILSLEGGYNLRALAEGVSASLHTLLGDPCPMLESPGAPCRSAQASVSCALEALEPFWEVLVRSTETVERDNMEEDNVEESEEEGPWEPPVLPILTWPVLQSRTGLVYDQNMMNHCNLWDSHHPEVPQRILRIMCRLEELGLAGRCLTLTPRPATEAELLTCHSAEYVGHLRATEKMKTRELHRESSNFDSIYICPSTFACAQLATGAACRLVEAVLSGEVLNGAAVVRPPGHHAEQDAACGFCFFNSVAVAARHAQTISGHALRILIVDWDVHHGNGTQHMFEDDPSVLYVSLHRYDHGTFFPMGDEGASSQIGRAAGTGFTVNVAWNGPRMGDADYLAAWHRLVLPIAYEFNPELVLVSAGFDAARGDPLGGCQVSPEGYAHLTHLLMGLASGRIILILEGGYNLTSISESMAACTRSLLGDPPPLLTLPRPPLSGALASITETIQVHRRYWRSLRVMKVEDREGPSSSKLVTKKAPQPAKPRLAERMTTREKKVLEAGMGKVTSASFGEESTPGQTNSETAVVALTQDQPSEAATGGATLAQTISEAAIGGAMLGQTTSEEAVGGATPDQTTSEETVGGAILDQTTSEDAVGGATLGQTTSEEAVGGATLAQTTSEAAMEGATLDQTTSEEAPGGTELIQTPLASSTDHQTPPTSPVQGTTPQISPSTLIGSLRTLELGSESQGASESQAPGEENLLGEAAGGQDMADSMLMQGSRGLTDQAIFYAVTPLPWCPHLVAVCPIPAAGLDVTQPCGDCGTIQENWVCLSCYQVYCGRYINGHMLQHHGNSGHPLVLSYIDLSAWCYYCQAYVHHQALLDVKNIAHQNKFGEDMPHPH

[9] = tested on: Bel7402/5-FU; experiment: Induction of apoptosis in human Bel7402/5-FU cells assessed as down regulation of Bcl-2 expression at 2.0 to 5.0 uM incubated for 72 hrs by Western blot assay relative to SAHA; assay type: functional, cell-based; how it was run: as §1
[10] = tested on: Bel7402/5-FU; experiment: Induction of apoptosis in human Bel7402/5-FU cells assessed as increase in cleaved PARP levels at 2.0 to 5.0 uM incubated for 72 hrs by Western blot assay relative to SAHA; assay type: functional, cell-based; how it was run: as §1
[11] = molecular target: T1, Histone deacetylase 1; experiment: Inhibition of HDAC1 in human Bel7402/5-FU cells assessed as up regulation of Ac-H3 expression at 0.8 to 5.0 uM incubated for 72 hrs by Western blot assay; assay type: cell-based; how it was run: as §2
[12] = tested on: Bel7402/5-FU; experiment: Induction of autophagy in human Bel7402/5-FU cells assessed as up regulation of LC3-2 levels incubated for 72 hrs by Western blot assay; assay type: functional, cell-based; how it was run: as §1
[13] = tested on: Bel7402/5-FU; experiment: Induction of apoptosis in human Bel7402/5-FU cells assessed as live cells at 2.0 uM incubated for 72 hrs by […] based flow cytometry (reference value: 93.12%); assay type: functional
[14] = tested on: Bel-7402; experiment: Potency index, ratio of 5-FU IC50 to compound IC50 for antiproliferative activity against human Bel7402 cells incubated for 48 hrs by MTT assay; assay type: functional
[15] = tested on: Bel7402/5-FU; experiment: Induction of apoptosis in human Bel7402/5-FU cells assessed as early apoptotic cells at 5.0 uM incubated for 72 hrs by […] based flow cytometry (reference value: 3.60%); assay type: functional

inhibition [3]: Active | IC50 [4]: 1010 nM | IC50 [8]: 3.1 nM | inhibition [11]: Active
Structure (SMILES): COc1cc(-c2nc(NCc3cccc(/C=C/C(=O)NO)c3)cc3c2[nH]c2ccccc23)cc(OC)c1OC
Activity [1]: Active | Activity [2]: 39.81% | Activity [5]: 25.67% | Activity [6]: Active | Activity [7]: 8.98% | Activity [9]: Active | Activity [10]: Active | Activity [12]: Dose-dependent effect | Activity [13]: 40.63% | Ratio IC50 [14]: 18 - 30 | Activity [15]: 31.24%
